From ChEMBL document CHEMBL2150861, “Fibrate-derived N-(methylsulfonyl)amides with antagonistic properties on PPARα” (Eur J Med Chem, 2012)
Calls of active or inactive are those of the source. The rule behind the calls is not given here.

Assays:
[1] = target: T1, Peroxisome proliferator-activated receptor alpha (Homo sapiens) (UniProt Q07869); assay: Transactivation of PPARalpha expressed in HEK293A cells co-expressing GAL4 at 150 uM after 16 to 18 hrs by luciferase reporter gene assay relative to control; type: cell-based; settings: HEK293-A
T1 sequence (whole entry): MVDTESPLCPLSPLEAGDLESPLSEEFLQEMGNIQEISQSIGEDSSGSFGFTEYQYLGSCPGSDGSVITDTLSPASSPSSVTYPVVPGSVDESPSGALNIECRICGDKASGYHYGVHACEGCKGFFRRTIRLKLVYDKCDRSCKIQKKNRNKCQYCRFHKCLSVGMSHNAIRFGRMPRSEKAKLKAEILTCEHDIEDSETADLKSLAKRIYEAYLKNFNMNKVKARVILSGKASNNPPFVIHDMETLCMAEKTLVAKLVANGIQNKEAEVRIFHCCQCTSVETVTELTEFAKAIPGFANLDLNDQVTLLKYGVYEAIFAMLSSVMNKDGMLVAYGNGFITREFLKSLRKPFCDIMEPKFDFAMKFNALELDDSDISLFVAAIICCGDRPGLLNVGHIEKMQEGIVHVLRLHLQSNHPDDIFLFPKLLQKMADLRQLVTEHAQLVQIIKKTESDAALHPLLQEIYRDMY
Method in brief: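 Single-concentration agonist-mode transactivation: GAL4–PPARα or GAL4–PPARγ chimera, calcium-phosphate transfected into HEK293A cells with reporter, renilla and pGEM plasmids. […] Firefly luciferase read after 16–18 h. Values are ± SEM.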

[2] = target: T2, Peroxisome proliferator-activated receptor alpha (Homo sapiens, UniProt Q07869); assay: (§1) Antagonist activity at PPARalpha expressed in HEK293 cells co-expressing GAL4 assessed as inhibition of GW7647-induced transactivation activity after 16 to 18 hrs by luciferase reporter gene assay; type: functional, cell-based
T2 sequence (Q07869 whole entry): T1 sequence (whole entry)
Method in brief: (§2)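 GAL4–PPARα chimera in HEK293A cells grown to 70–80% confluency over 16 h, then switched to serum-free medium. Cells co-transfected by calcium phosphate with reporter, renilla, pGEM and receptor plasmids. […] Firefly luciferase read after 16–18 h. Five concentrations, 1–150 µM, at least three separate experiments, IC50 ± SEM.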

[3] = target: T2, Peroxisome proliferator-activated receptor alpha; assay: Binding affinity to PPARalpha LBD after 2 hrs by TR-FRET analysis
Method in brief: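 TR-FRET competitive binding to PPARα LBD. Five concentrations, three independent experiments. After 2 h incubation, excitation at 340 nm, emission at 520 nm (fluorescein acceptor) and 495 nm (terbium donor). Ratio 520/495 used to derive IC50.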

[4] = target: T3, Peroxisome proliferator-activated receptor gamma (Homo sapiens) (UniProt P37231); assay: Antagonist activity at PPARgamma expressed in HEK293A cells co-expressing GAL4 after 16 to 18 hrs by luciferase reporter gene assay; type: functional, cell-based; settings: HEK293-A
T3 sequence (whole entry): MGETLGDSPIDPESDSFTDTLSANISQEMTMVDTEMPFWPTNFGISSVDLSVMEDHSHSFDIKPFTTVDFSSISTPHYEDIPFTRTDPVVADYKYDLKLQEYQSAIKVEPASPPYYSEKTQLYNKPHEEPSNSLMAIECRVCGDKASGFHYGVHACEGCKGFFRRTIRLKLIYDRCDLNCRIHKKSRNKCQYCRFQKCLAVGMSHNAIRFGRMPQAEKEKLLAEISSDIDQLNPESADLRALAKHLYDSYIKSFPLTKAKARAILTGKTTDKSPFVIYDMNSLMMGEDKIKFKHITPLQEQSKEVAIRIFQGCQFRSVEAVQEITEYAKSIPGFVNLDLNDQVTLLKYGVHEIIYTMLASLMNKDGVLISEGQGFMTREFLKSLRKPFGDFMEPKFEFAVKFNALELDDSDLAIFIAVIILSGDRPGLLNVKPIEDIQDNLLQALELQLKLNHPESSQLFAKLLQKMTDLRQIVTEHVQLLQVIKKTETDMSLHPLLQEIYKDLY

[5] = target: T1, Peroxisome proliferator-activated receptor alpha (Homo sapiens); assay: Binding affinity to PPARalpha LBD at 100 uM after 2 hrs by TR-FRET analysis
Method in brief: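 After 2 h incubation, excitation at 340 nm and emission at 520 and 495 nm. The 520/495 ratio is normalized to clofibric acid as 100%.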

[6] = target: T1, Peroxisome proliferator-activated receptor alpha (Homo sapiens); assay: Transactivation of PPARalpha expressed in HEK293A cells co-expressing GAL4 at 1 to 150 uM after 16 to 18 hrs by luciferase reporter gene assay; type: cell-based; settings: HEK293-A
Method in brief: (§3)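 HEK293A cells cultured to 70–80% confluency, moved to serum-free medium, then calcium-phosphate co-transfected with GAL4–PPARα, luciferase reporter, renilla and pGEM plasmids. Compounds added 6 h after transfection and run in agonist mode. Firefly luciferase activity measured after 16–18 h. Five concentrations from 1 to 150 µM, at least three separate experiments, EC50 ± SEM.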

[7] = target: T1, Peroxisome proliferator-activated receptor alpha (Homo sapiens); assay: Antagonist activity at PPARalpha expressed in HEK293A cells co-expressing GAL4 assessed as inhibition of GW7647-induced transactivation activity at 1 to 150 uM after 16 to 18 hrs by luciferase reporter gene assay; type: functional, cell-based; settings: HEK293-A; method in brief: as §2
[8] = target: T2, Peroxisome proliferator-activated receptor alpha; assay: Transactivation of PPARalpha expressed in HEK293A cells co-expressing GAL4 after 16 to 18 hrs by luciferase reporter gene assay; type: cell-based, HEK293-A; method in brief: as §3
[9] = target: T3, Peroxisome proliferator-activated receptor gamma (Homo sapiens); assay: Transactivation of PPARgamma expressed in HEK293A cells co-expressing GAL4 at the concentration corresponding to IC50 or EC50 on PPARalpha after 16 to 18 hrs by luciferase reporter gene assay; settings: HEK293-A
[10] = target: T1, Peroxisome proliferator-activated receptor alpha (Homo sapiens); assay: as §1; type: functional, cell-based; method in brief: as §2

Row | SMILES | fold change (FC) [1] | IC50 [2] | IC50 [3] | inhibition [4] | Activity [5] | Activity [6] | inhibition [7] | EC50 [8] | Activity [9] | inhibition [10]
1 | CS(=O)(=O)NC(=O)C(Sc1nc2cc(Cl)ccc2s1)c1ccccc1 (stereo unspecified) | 0.07 | 900 nM | 950 nM | Active | 95.3% | inactive | – | – | – | –
2 | CC(C)(Oc1ccc(Cl)cc1)C(=O)O | 1.6 | – | – | – | – | – | inactive | – | – | –
3 | CC(C)(Oc1ccc(C(=O)c2ccc(Cl)cc2)cc1)C(=O)NS(C)(=O)=O | 1.1 | – | – | – | 128% | inactive | inactive | – | – | –
4 | CCCCC(Sc1nc2cc(Cl)ccc2s1)C(=O)NS(C)(=O)=O (stereo unspecified) | 0.08 | 800 nM | 600 nM | – | 117% | inactive | – | – | – | Dose-dependent effect
5 | CCCCCCC(Sc1nc2cc(Cl)ccc2s1)C(=O)NS(C)(=O)=O (stereo unspecified) | 0.04 | 5100 nM | – | Active | Active | inactive | – | – | – | –
6 | CCCC(Sc1nc2cc(Cl)ccc2s1)C(=O)NS(C)(=O)=O (stereo unspecified) | 0.28 | 600 nM | 890 nM | – | 80.9% | inactive | – | – | Active | –
7 | CC(C)(Oc1ccc(Cl)cc1)C(=O)NS(C)(=O)=O | 1.7 | – | – | – | 121% | – | inactive | 10700 nM | Active | –

More lines, now with the values ahead:

Row | fold change (FC) [1] | IC50 [2] | IC50 [3] | inhibition [4] | Activity [5] | Activity [6] | inhibition [7] | EC50 [8] | Activity [9] | inhibition [10] | SMILES
8 | 1.55 | – | – | – | 118% | – | inactive | 7100 nM | Active | – | Cc1ccc(C)c(OCCCC(C)(C)C(=O)NS(C)(=O)=O)c1
9 | 1.84 | – | – | – | Active | – | inactive | 1590 nM | Active | – | CCOc1ccc2nc(SC(C)C(=O)NS(C)(=O)=O)sc2c1 (stereo unspecified)
10 | 0.36 | 8870 nM | 480 nM | – | 137% | inactive | – | – | Active | – | CCCC(Sc1nc2ccc(OCC)cc2s1)C(=O)NS(C)(=O)=O (stereo unspecified)
11 | 0.44 | 68500 nM | – | – | Active | inactive | – | – | Active | Dose-dependent effect | CC(C)(Oc1ccc(CCNC(=O)c2ccc(Cl)cc2)cc1)C(=O)NS(C)(=O)=O
12 | 0.47 | 46500 nM | – | – | Active | inactive | – | – | Active | – | CC(C)C(Sc1nc2cc(Cl)ccc2s1)C(=O)NS(C)(=O)=O (stereo unspecified)
